Cneo AK release = Cryptococcus neoformans lysis via adenylate kinase release | C. neoformans lysis, adenylate kinase release luminescence, 4 h; normalised: neutral wells 0, clomiphene wells 100 | lysis activity, % at 15 µM | 0.2% of 360,000 active | AID 651654;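 active = mean lysis activity across replicates of at least 80%, whatever share of replicates individually reach that level; inactive = mean lysis activity below 80%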
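Material: C. neoformans cells; Schedule: 4 h static compound exposure, 37 °C, read 1 h post-reagent; Measured by: adenylate kinase release luminescence; Read-out: signal increase indicating cell lysis; Controls: Clomiphene as positive lysis control.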
C2C12 statin = suppressors of simvastatin-induced myotoxicity in C2C12 myotubes | ATP luminescence, 48 h; scaled: DMSO 0, geranylgeraniol control 100 | rescue of ATP level, % at 7.49 µM | 0.78% of 330,000 active | AID 602340;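 active = mean ATP rescue above about 67%, or every replicate alone reaching that limit, limit read from the data, passing the limit was not always enough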;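 note: myotubes were challenged with 10 µM simvastatin during compound exposure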
PGC1a acetyl inh = modulators of PGC1a acetylation; 0.17% of 350,000 active; U2OS PGC1a acetylation, AlphaScreen anti-acetyl-lysine; with virally co-expressed GCN5 acetyltransferase; inhibition, % at 15.6 µM;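 active = every replicate shows inhibition of at least 40%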;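 note: 0% = neutral control wells and 100% = positive control wells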
SIRT5 inh = blocks human SIRT5 desuccinylation of peptide; Q9NXA8; Purified SirT5, succinyl-peptide AMC, trypsin-coupled fluorescence; inhibition, % at 15 µM; 1.1% of 330,000 active; in the data active = inhibition above about 15%
Target sequence (Q9NXA8 whole entry, looked up): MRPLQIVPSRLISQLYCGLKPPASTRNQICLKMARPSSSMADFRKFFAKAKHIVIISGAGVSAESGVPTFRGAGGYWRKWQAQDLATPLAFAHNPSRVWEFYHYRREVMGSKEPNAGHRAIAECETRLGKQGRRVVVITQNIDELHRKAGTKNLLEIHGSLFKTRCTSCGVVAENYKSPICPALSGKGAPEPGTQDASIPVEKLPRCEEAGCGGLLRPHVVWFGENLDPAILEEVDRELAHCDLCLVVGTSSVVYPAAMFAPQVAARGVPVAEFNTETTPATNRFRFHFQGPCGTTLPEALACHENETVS
Ecoli rRNA inh = inhibits bacterial ribosomal RNA function over humanized ribosomes; 1.6% of 350,000 active; GFP signal change (wild-type ribosome), % (no concentration beside the values); E. coli WT GFP vs humanized-ribosome RFP mutants, fluorescence, 24 h; active compounds read low; DMSO median 0, no signal -100;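 active = significant combined selectivity score with lowered wild-type GFP, culture density cut under 30%, mutant RFP and density less affected; inactive = any of these conditions unmet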
S100A4 MyoIIA = blocks human S100A4 binding to myosin IIA peptide; S100A4/TAMRA-MyoIIA peptide fluorescence polarization; inhibition, % at 10.7 µM; 0.14% of 360,000 active; AID 652163;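 active = mean inhibition of at least 70% across replicates, with every replicate also reaching that level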
Target sequence (P26447 whole entry, looked up): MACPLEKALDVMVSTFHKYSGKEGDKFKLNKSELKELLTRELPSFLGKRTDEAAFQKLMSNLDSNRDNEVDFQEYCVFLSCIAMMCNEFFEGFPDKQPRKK
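Material: S100A4 monomer protein / Buffer or medium: 50 mM HEPES pH 7.2, 10 mM CaCl2, 100 mM KCl / Times: 5 min incubation before reading / Benchmarks: neutral control DMSO, positive control TFP / Reagent: labelled myosin peptide probe, 5 nM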
* = called active by the depositor; ! = not confirmed by another sample. A selection: hits, their analogues and other compounds. The true share with any hit is near 3%.

`O=S(=O)(N/N=C\c1ccc(-c2ccccc2Cl)o1)c1ccccc1` gave Cneo AK release -1, C2C12 statin 118* and PGC1a acetyl inh -17.
Cn1cnc(S(=O)(=O)N[C@@H]2CC[C@H](CC(=O)Nc3ccccc3)O[C@@H]2CO)c1 was read as Cneo AK release -5, C2C12 statin -4, PGC1a acetyl inh 6, SIRT5 inh -6, Ecoli rRNA inh 4 and S100A4 MyoIIA -9.
For C[C@H](CO)N1C[C@H](C)[C@@H](CN(C)S(=O)(=O)c2ccc(F)cc2)Oc2cc(Br)ccc2S1(=O)=O the results were Cneo AK release 0, C2C12 statin inconclusive, PGC1a acetyl inh 1, SIRT5 inh -5, Ecoli rRNA inh -25*! and S100A4 MyoIIA 4.
Screening C#CCNC(=O)C[C@@H]1C[C@@]2(C(=O)OCC)CCCC=C2N(CCCCCCCC)C1=O returned SIRT5 inh 17*, Ecoli rRNA inh 14 and S100A4 MyoIIA -5.
`Cc1ccc(C2OC(=O)c3ccccc32)cc1` (stereo not drawn) gave Cneo AK release -1, C2C12 statin 133* and PGC1a acetyl inh 0.
C[C@@H]1CN([C@H](C)CO)C(=O)c2cc(NC(=O)CCC(F)(F)F)ccc2O[C@@H](C)CCCCO[C@@H]1CN(C)Cc1ccc(C(F)(F)F)cc1 was read as Cneo AK release 2, C2C12 statin 125*, PGC1a acetyl inh 1, SIRT5 inh 21*, Ecoli rRNA inh 5 and S100A4 MyoIIA 1.
Screening O=C(C[C@H]1CC[C@H]2[C@@H](COC[C@H](O)CN2Cc2ccc(Cl)cc2)O1)Nc1nccs1 returned Cneo AK release -4, C2C12 statin 3, PGC1a acetyl inh -6, SIRT5 inh -3, Ecoli rRNA inh 4 and S100A4 MyoIIA -2.
Screening Cc1ccc(S(=O)(=O)c2cccc(S(=O)(=O)N3CCCC3)c2)cc1S(=O)(=O)N1CCCC1 returned Cneo AK release -3, C2C12 statin 90* and PGC1a acetyl inh -17.
C[C@@H]1CN([C@H](C)CO)C(=O)c2cc(NC(=O)CCC(F)(F)F)ccc2O[C@@H](C)CCCCO[C@@H]1CN(C)CC1CCCCC1 was read as Cneo AK release -1, PGC1a acetyl inh 1 and Ecoli rRNA inh 2.
`COc1cccc(CN(C)CCCn2cnc3c(SC)ncnc32)c1` gave Cneo AK release -1, C2C12 statin -5, PGC1a acetyl inh 4, SIRT5 inh 15*, Ecoli rRNA inh -2 and S100A4 MyoIIA -2.
O=C(O)c1cccc(N2C(=O)c3ccc(Oc4ccc(Cl)cc4)cc3C2=O)c1 was read as PGC1a acetyl inh 3, SIRT5 inh 4, Ecoli rRNA inh -36* and S100A4 MyoIIA -1.
Screening Cc1cccc(/N=C/c2c(O)cc(C)oc2=O)n1 returned Cneo AK release 1, C2C12 statin 3, SIRT5 inh 15*, Ecoli rRNA inh 0 and S100A4 MyoIIA -51.
Screening O=c1[nH]cnc2c1sc(=S)n2-c1ccccc1 returned Cneo AK release 2, C2C12 statin 14 and PGC1a acetyl inh 20.
Screening O=C(O)CN1C(=O)/C(=C\c2ccccc2OCc2ccc(F)cc2)SC1=S returned Cneo AK release -2, C2C12 statin -34, PGC1a acetyl inh -8, SIRT5 inh 5, Ecoli rRNA inh -39* and S100A4 MyoIIA -1.
For CC(C)c1cccc(C(C)C)c1NC(=O)CCl the results were PGC1a acetyl inh -11, SIRT5 inh 16*, Ecoli rRNA inh 14 and S100A4 MyoIIA 2.
For COc1cc(/C=C(\CC(=O)O)c2nc3ccccc3s2)cc(OC)c1O the results were C2C12 statin 13, PGC1a acetyl inh -3, SIRT5 inh 3, Ecoli rRNA inh -28 and S100A4 MyoIIA -5.
Screening COc1cccc(CN2CC(C(=O)N(C)CC3CCOCC3)CCC2=O)c1 (stereo not drawn) returned Cneo AK release -5, C2C12 statin 4, PGC1a acetyl inh -7, SIRT5 inh 19*, Ecoli rRNA inh 14 and S100A4 MyoIIA -2.
C[C@@H]1CN([C@H](C)CO)C(=O)c2cc(C#CC(C)(C)O)cnc2O[C@H]1CN(C)Cc1cccc(F)c1 was read as C2C12 statin -3, PGC1a acetyl inh 3 and Ecoli rRNA inh -2.
For Cc1cccc2c1NC(=O)C2=Nc1ccc(Cl)cc1 the results were Cneo AK release -1, C2C12 statin 8, PGC1a acetyl inh 6, SIRT5 inh 5, Ecoli rRNA inh -19* and S100A4 MyoIIA 5.
CO[C@H]1CN(C)C(=O)c2ccc(NC(=O)C3CCCC3)cc2OC[C@H](C)N(C(C)=O)C[C@H]1C was read as Cneo AK release -6, C2C12 statin -3, PGC1a acetyl inh 0, SIRT5 inh 0, Ecoli rRNA inh 1 and S100A4 MyoIIA 2.
CS(=O)(=O)N1[C@H](C#N)[C@H](c2ccccc2)[C@@H]1CO was read as Cneo AK release -1, C2C12 statin -28, PGC1a acetyl inh 9, SIRT5 inh 2, Ecoli rRNA inh 4 and S100A4 MyoIIA 17.
For Cc1nnn(C23CC4CC(CC(CC(=O)Nc5cccc(F)c5)(C4)C2)C3)n1 the results were C2C12 statin -9, PGC1a acetyl inh -3, SIRT5 inh -4, Ecoli rRNA inh -8 and S100A4 MyoIIA -2.
Screening Fc1ccc(NC(=S)NCCN2CCOCC2)cc1 returned PGC1a acetyl inh 5, SIRT5 inh -2, Ecoli rRNA inh 13 and S100A4 MyoIIA 2.
Screening COCC(=O)Nc1ccc2c(c1)C(=O)N(C)C[C@H](OC)[C@@H](C)CN(CCC(F)(F)F)[C@@H](C)CO2 returned Cneo AK release 0, C2C12 statin 1, PGC1a acetyl inh 10, SIRT5 inh -11, Ecoli rRNA inh -2 and S100A4 MyoIIA -3.
Screening O=C([C@@H]1[C@@H](CO)[C@@H]2Cn3c(cccc3=O)[C@H]1N2C(=O)c1ccccc1)N1CCCCC1 returned Cneo AK release -2, C2C12 statin -8, SIRT5 inh 1, Ecoli rRNA inh 4 and S100A4 MyoIIA -4.
Screening CC(C)NC(=O)CN1C(=O)NC(CCc2ccccc2)C1=O (stereo not drawn) returned Cneo AK release 1, C2C12 statin 114* and PGC1a acetyl inh 3.
Screening O=C(C[C@@H]1CC[C@@H]2[C@H](COC[C@H](O)CN2S(=O)(=O)c2ccccc2Cl)O1)N1CCC(Cc2ccccc2)CC1 returned Cneo AK release 4, C2C12 statin 3, PGC1a acetyl inh 9, SIRT5 inh 2, Ecoli rRNA inh -30 and S100A4 MyoIIA inconclusive.
For O=[N+]([O-])c1ccc(N=Nc2ccc(O)cc2O)cc1 the results were Cneo AK release -3, C2C12 statin -28 and PGC1a acetyl inh 10.
C[C@H]1CN([C@@H](C)CO)C(=O)c2cc(N(C)C)ccc2O[C@@H]1CN(C)S(C)(=O)=O was read as Cneo AK release -2, C2C12 statin -6, PGC1a acetyl inh 8, SIRT5 inh 1, Ecoli rRNA inh 4 and S100A4 MyoIIA 3.
COc1ccc(NC(=O)N(C)C[C@H]2Oc3cc(C#CCC(C)C)ccc3S(=O)(=O)N([C@@H](C)CO)C[C@H]2C)cc1 was read as Cneo AK release -1, C2C12 statin 18, PGC1a acetyl inh -11, SIRT5 inh 26* and S100A4 MyoIIA -3.
